Laboratory results as given in ChEMBL document CHEMBL1212778, “Small-molecule inhibitors target Escherichia coli amyloid biogenesis and biofilm formation” (2009).
The source made the active and inactive calls. No cut-off for these calls is given here.

Tests used:
Escherichia coli [1] = assay: Inhibition of CsgF biogenesis in Escherichia coli K-12 at 2.5 mM after […] by polyacrylamide gel-shift assay; assay type: functional, organism-based
How it was run: (§1)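 MC4100 was grown 48 h at 26 °C on YESCA agar containing compound at 0.1, 1.0 or 2.5 mM final, with a DMSO carrier control (3.6% v/v). Cells were resuspended in PBS to OD600 0.5 and curli were dissociated with HFIP or formic acid. CsgA, CsgB, CsgF and CsgG were detected by SDS-PAGE immunoblot with curli-specific antibodies. MC4100Δcsg served as negative control.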

Escherichia coli [2] = assay: Inhibition of CsgG biogenesis in Escherichia coli K-12 at 2.5 mM after […] by polyacrylamide gel-shift assay; assay type: functional, organism-based; how it was run: as §1
Escherichia coli [3] = assay: Inhibition of curli protein biogenesis in uropathogenic Escherichia coli UTI89 at 60 to 250 uM after 48 hrs by electron microscopy; assay type: functional, organism-based
How it was run: (§2)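 UTI89 was inoculated from an overnight LB culture into YESCA broth containing compound and shaken at 100 rpm, 28 °C, for 48 h. Cells were pelleted, resuspended in PBS and normalized to OD600 0.5. Curli were dissolved with formic acid and analysed by curli-antibody immunoblot. Samples prepared the same way were also imaged by high-resolution EM.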

Escherichia coli [4] = assay: Antibacterial activity against Escherichia coli UTI89 at 400 uM after 24 hrs by spectrophotometry; assay type: functional, organism-based
Escherichia coli [5] = assay: Inhibition of type 1 pili biogenesis in uropathogenic Escherichia coli UTI89 at 500 uM after 48 hrs in YESCA broth medium by congo red staining-based confocal microscopy; assay type: functional, organism-based; settings: in the assay text read “curli-dependent pellicle formation” for “type 1 pili biogenesis”
How it was run: (§3)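 Pellicle formation was scored visually in a 24-well plate assay. UTI89 was grown in Congo red-containing YESCA broth at 30 °C, with pellicles judged about 48 h after inoculation. DMSO carrier served as control.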

Escherichia coli [6] = assay: Inhibition of curli protein biogenesis in uropathogenic Escherichia coli UTI89 assessed as complete inhibition of biofilm formation in PVC wells at 50 to 400 uM after 48 hrs in YESCA broth medium by crystal violet staining; assay type: functional, organism-based
How it was run: (§4)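 UTI89 was grown 48 h in YESCA broth in PVC microtiter wells with compound. Wells were rinsed, stained with crystal violet and quantified. Percent inhibition is relative to no-compound controls included on each plate. Data are four experiments, with bars as s.d.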

Escherichia coli [7] = assay: Inhibition of type 1 pili biogenesis in uropathogenic Escherichia coli UTI89 assessed as complete inhibition of biofilm formation in PVC wells at 50 uM after 48 hrs in LB broth medium by crystal violet staining; assay type: functional; settings: UTI89, 48 h
How it was run: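 UTI89 was grown 48 h in LB broth in PVC microtiter wells with compound; biofilm here is type 1 pili-dependent. Wells were rinsed and stained with crystal violet. Percent inhibition is relative to no-compound controls on each plate, from four experiments.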

Escherichia coli [8] = assay: Inhibition of curli protein biogenesis in Escherichia coli K-12 at 2.5 mM […] by polyacrylamide gel-shift assay; assay type: functional, organism-based; how it was run: as §1
Escherichia coli [9] = assay: Inhibition of curli protein biogenesis in uropathogenic Escherichia coli UTI89 at 60 to 250 uM after 48 hrs in YESCA broth medium by polyacrylamide gel-shift assay; assay type: functional, organism-based; how it was run: as §2
Escherichia coli [10] = assay: Inhibition of […] in uropathogenic Escherichia coli UTI89 at 5 uM after 48 hrs in YESCA broth medium by congo red staining-based […]; assay type: functional, organism-based; how it was run: as §3
Escherichia coli [11] = assay: Inhibition of curli protein biogenesis in uropathogenic Escherichia coli UTI89 assessed as inhibition of biofilm formation in PVC wells at 100 uM after 48 hrs in YESCA broth medium by crystal violet staining; assay type: functional; settings: UTI89, 48 h; how it was run: as §4
Escherichia coli [12] = assay: Inhibition of curli protein biogenesis in uropathogenic Escherichia coli UTI89 assessed as complete inhibition of biofilm formation in PVC wells at 200 uM after 48 hrs in YESCA broth medium by crystal violet staining; assay type: functional, organism-based; how it was run: as §4
Escherichia coli [13] = assay: Inhibition of curli protein biogenesis in uropathogenic Escherichia coli UTI89 assessed as complete inhibition of biofilm formation in PVC wells at 400 uM after 48 hrs in YESCA broth medium by crystal violet staining; assay type: functional, organism-based; how it was run: as §4
Escherichia coli [14] = assay: Inhibition of curli protein biogenesis in uropathogenic Escherichia coli UTI89 at 60 to 250 uM after 48 hrs in YESCA broth medium by polyacrylamide gel-shift assay
Escherichia coli [15] = assay: Inhibition of curli protein biogenesis in Escherichia coli K-12 at 1 mM after […] by polyacrylamide gel-shift assay; assay type: functional, organism-based; how it was run: as §1
[16] = target: Major curlin subunit (Escherichia coli (strain K12)) (UniProt P28307); assay: Inhibition of CsgA polymerization in Escherichia coli K-12 at 125 uM after 24 hrs by thioflavin-T amyloid polymerization assay
Major curlin subunit (Escherichia coli (strain K12)), sequence (P28307 whole entry): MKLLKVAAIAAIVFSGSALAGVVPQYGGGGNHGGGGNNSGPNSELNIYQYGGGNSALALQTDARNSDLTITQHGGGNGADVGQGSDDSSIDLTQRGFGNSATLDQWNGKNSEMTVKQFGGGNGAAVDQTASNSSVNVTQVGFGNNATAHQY
How it was run: (§5)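 Freshly purified, soluble, unstructured C-terminal His6-CsgA (25 μM) was incubated with 25 μM ThT with or without compound. Fluorescence (excitation 438 nm, emission 495 nm) was followed over time at 60-min intervals. Soluble CsgA was confirmed by SDS-PAGE and anti-CsgA western blot, since polymerized CsgA is SDS-insoluble.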

[17] = target: Major curlin subunit (Escherichia coli (strain K12)) (UniProt P28307); assay: Inhibition of CsgA polymerization in Escherichia coli K-12 at 10 uM after 24 hrs by thioflavin-T amyloid polymerization assay; how it was run: as §5
[18] = target: Major curlin subunit (Escherichia coli (strain K12)) (UniProt P28307); assay: Inhibition of CsgA polymerization in Escherichia coli K-12 at 25 uM after 24 hrs by thioflavin-T amyloid polymerization assay; how it was run: as §5
Escherichia coli [19] = assay: Inhibition of type 1 pili biogenesis in uropathogenic Escherichia coli UTI89 at 5 to 15 uM after 48 hrs by SYTO83 staining-based confocal microscopy; assay type: functional, organism-based
Escherichia coli [20] = assay: Inhibition of type 1 pili biogenesis in uropathogenic Escherichia coli UTI89 at 5 to 15 uM after 48 hrs by congo red staining-based confocal microscopy; assay type: functional, organism-based
Escherichia coli [21] = assay: Inhibition of type 1 pili biogenesis in uropathogenic Escherichia coli UTI89 at 5 to 15 uM after 48 hrs by calcofluor staining-based confocal microscopy; assay type: functional, organism-based
Escherichia coli [22] = assay: Inhibition of curli protein biogenesis in uropathogenic Escherichia coli UTI89 assessed as inhibition of biofilm formation in PVC wells at 50 uM after 48 hrs in YESCA broth medium by crystal violet staining; assay type: functional; settings: UTI89, 48 h; how it was run: as §4
Escherichia coli [23] = assay: Antibacterial activity against uropathogenic Escherichia coli UTI89 infected in C3H/HeN mouse assessed as reduction bacterial load in bladder at 250 uM after 6 hrs post-infection by punctate violet staining relative to control; assay type: functional, Urinary bladder
How it was run: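 UTI89 was grown under type 1 pili-inducing conditions with or without 250 μM compound, then resuspended in PBS to OD600 0.5. 50 μl (1–2 × 10^7 CFU) was instilled transurethrally into 7–8-week-old female C3H/HeN mice. At 6 hpi, bladders were homogenized and plated for CFU (16 h, 37 °C), or fixed and LacZ-stained to count IBCs. Two-tailed Mann-Whitney test.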

Escherichia coli [24] = assay: Inhibition of type 1 pili biogenesis in uropathogenic Escherichia coli UTI89 at 25 uM after 48 hrs in YESCA broth medium by […]; assay type: functional, organism-based; how it was run: as §3

inhibition [16]	inhibition [18]	Structure (SMILES)	inhibition (Escherichia coli [1])	inhibition (Escherichia coli [2])	inhibition (Escherichia coli [3])	Activity (Escherichia coli [4])	inhibition at 50 µM (Escherichia coli [7]) [%]	inhibition (Escherichia coli [8])	inhibition (Escherichia coli [9])	inhibition (Escherichia coli [10])	inhibition at 100 µM (Escherichia coli [11]) [%]	inhibition (Escherichia coli [12])	inhibition (Escherichia coli [13])	inhibition (Escherichia coli [14])	inhibition (Escherichia coli [19])	inhibition (Escherichia coli [20])	inhibition (Escherichia coli [21])	further results
–	–	O=C(O)[C@@H]1CSc2c(C3CC3)c(Cc3cccc4ccccc34)cc(=O)n21	inactive	inactive	inactive	inactive	38	–	–	–	–	–	–	–	–	–	–	inhibition (Escherichia coli [5]): inactive; inhibition (Escherichia coli [6]): inactive
–	–	O=C(O)[C@@H]1CSc2c(-c3ccc(Br)cc3)c(Cc3cccc4ccccc34)cc(=O)n21	inactive	inactive	Active	inactive	–	inactive	Active	inactive	50	Active	Active	Active	–	–	–	–
Active	Active	O=C(O)[C@@H]1CSc2c(-c3cccc(C(F)(F)F)c3)c(Cc3cccc4ccccc34)cc(=O)n21	inactive	inactive	Active	inactive	99	–	Active	Active	90	–	–	Active	Active	Active	Active	inhibition (Escherichia coli [15]): Active; inhibition [17]: Active; inhibition at 50 µM (Escherichia coli [22]): 50%; fold change (FC) (Escherichia coli [23]): 10
Active	Active	O=C(O)[C@@H]1CSc2c(-c3ccc(F)c(F)c3)c(Cc3ccc4ccccc4c3)cc(=O)n21	inactive	inactive	Active	inactive	92	Active	Active	–	50	Active	Active	Active	Active	Active	Active	inhibition (Escherichia coli [24]): Active
